Assay results: ChEMBL document CHEMBL3779852, “Structure-based design of N-substituted 1-hydroxy-4-sulfamoyl-2-naphthoates as selective inhibitors of the Mcl-1 oncoprotein” (Eur J Med Chem, 2016)
Calls of active or inactive are those of the source. The calls are words filed in the database; no cut-off is given here.

Experiments:
[1] = Inhibition of Bcl-XL (unknown origin) after 3 hrs by fluorescence polarization competition assay; parameters: species or system Homo sapiens
Homo sapiens = organism: Homo sapiens; assay: Selectivity ratio of Ki for Bcl-XL (unknown origin) to Ki for His6-MBP tagged recombinant human Mcl-1 residues 172 to 327 expressed in Escherichia coli
Summary of the method: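 Ratio computed as Ki(Bcl-xL) divided by Ki(Mcl-1). Both Ki values come from FP competition IC50s converted with the Nikolovska-Coleska equation, averaged over at least two independent assays. Hill-equation fit gives the IC50.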

[2] = biological target: T1, Induced myeloid leukemia cell differentiation protein Mcl-1 (Homo sapiens, UniProt Q07820); assay: Inhibition of His6-MBP tagged recombinant human Mcl-1 residues 172 to 327 expressed in Escherichia coli assessed as inhibition of interaction with Bak BH3 peptide (GQVGRQLAIIGDDINR) after 3 hrs by fluorescence polarization competition assay
T1 sequence (Q07820 whole entry, the tested form may be a part): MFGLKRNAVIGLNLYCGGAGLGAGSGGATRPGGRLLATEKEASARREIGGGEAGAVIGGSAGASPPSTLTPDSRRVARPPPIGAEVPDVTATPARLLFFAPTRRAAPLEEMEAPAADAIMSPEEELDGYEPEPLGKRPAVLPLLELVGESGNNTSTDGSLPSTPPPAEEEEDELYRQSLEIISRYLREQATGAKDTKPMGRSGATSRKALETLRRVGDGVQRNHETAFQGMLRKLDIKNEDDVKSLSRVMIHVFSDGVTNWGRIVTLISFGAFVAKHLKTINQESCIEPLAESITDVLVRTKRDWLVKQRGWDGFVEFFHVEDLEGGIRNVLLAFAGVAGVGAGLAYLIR

A-375 = assay: Antiproliferative activity against human A375 cells after 48 hrs by Cell titer blue viability assay; type: functional, cell-based; details: A-375, 48 h
Summary of the method: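 A375 cells seeded at 5,000/well in DMEM with 10% HIFBS and PenStrep, cultured overnight. Compounds added at final 4.69–300 μM (two-fold series) in 1% DMSO; vehicle controls also at 1% DMSO. After 48 h exposure, Cell Titer-Blue added for 2 h, fluorescence read at 560 ex/590 em. Percent viability relative to untreated cells, corrected for cell-free background.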

SK-MEL-5 = assay: Antiproliferative activity against human SK-MEL-5 cells after 48 hrs by Cell titer blue viability assay; type: functional, cell-based; details: SK-MEL-5, 48 h
[3] = biological target: T1, Induced myeloid leukemia cell differentiation protein Mcl-1; assay: Binding affinity to recombinant human 15N-labeled Mcl-1 (172 to 327 residues) expressed in Escherichia coli by NMR spectroscopy
Summary of the method: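 Proton shifts were referenced to the H2O/HDO signal (4.658 ppm versus external TSP) at 37 °C. The protein was size-exclusion purified to >98% purity by SDS-PAGE, with concentration determined by Bradford assay.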

| SMILES | Ki ([1]; read-out: Ki) | Ratio Ki (Homo sapiens) | further results |
| --- | --- | --- | --- |
| CN(C)S(=O)(=O)c1cc(C(=O)O)c(O)c2ccccc12 | – | – | Ki [1]: Not Active |
| O=C(O)c1cc(S(=O)(=O)NCc2ccc(Cl)cc2)c2ccccc2c1O | 338 µM | 16 | – |
| COC(=O)c1cc(S(=O)(=O)N(CC(C)C)c2ccc(OC(C)C)cc2)c2ccccc2c1O | – | – | inhibition [2]: inactive; IC50 (A-375): 300 µM; IC50 (SK-MEL-5): 300 µM |
| O=C(O)c1cc(S(=O)(=O)Nc2ccc(Br)cc2)c2ccccc2c1O | 51.4 µM | 19 | IC50 (A-375): 300 µM; IC50 (SK-MEL-5): 300 µM |
| CC(C)Oc1ccc(NS(=O)(=O)c2cc(C(=O)O)c(O)c3ccccc23)cc1 | – | – | Ki [1]: Not Active |
| O=C(O)c1cc(S(=O)(=O)Nc2ccc(Oc3cccc4ccccc34)cc2)c2ccccc2c1O | 0.22 µM | 3.7 | – |
| O=C(O)c1cc(S(=O)(=O)Nc2ccc3ccccc3c2)c2ccccc2c1O | 68.5 µM | 15 | – |
| Cc1cc(Oc2ccc(N(Cc3ccccc3)S(=O)(=O)c3cc(C(=O)O)c(O)c4ccccc34)cc2)cc(C)c1Cl | 0.34 µM | – | IC50 (A-375): 50 µM; IC50 (SK-MEL-5): 90 µM |
| COC(=O)c1cc(S(=O)(=O)N(CC(C)C)c2ccc(Br)cc2)c2ccccc2c1O | – | – | Ki [2]: > 500 µM |
| O=C(O)c1cc(S(=O)(=O)Nc2ccccc2)c2ccccc2c1O | – | – | Ki [1]: Not Active |
| NS(=O)(=O)c1cc(C(=O)O)c(O)c2ccccc12 | – | – | Ki [1]: Not Active |
| O=C(O)c1cc(S(=O)(=O)NCC2CCCCC2)c2ccccc2c1O | 77.6 µM | 11 | – |
| Cc1cc(Oc2ccc(NS(=O)(=O)c3cc(C(=O)O)c(O)c4ccccc34)cc2)cc(C)c1Cl | 0.48 µM | 4.1 | – |
| Cc1cc(Oc2ccc(N(CC(C)C)S(=O)(=O)c3cc(C(=O)O)c(O)c4ccccc34)cc2)cc(C)c1Cl | 0.17 µM | 2.1 | – |
| O=C(O)c1cc(S(=O)(=O)Nc2ccccc2C(F)(F)F)c2ccccc2c1O | 19.3 µM | 4.8 | – |
| O=C(O)c1cc(S(=O)(=O)Nc2ccc(Oc3ccc(Cl)cc3Cl)cc2)c2ccccc2c1O | 0.19 µM | 2.4 | – |
| Cc1cc(Oc2ccc(N(C3CCCC3)S(=O)(=O)c3cc(C(=O)O)c(O)c4ccccc34)cc2)cc(C)c1Cl | 0.29 µM | 8.8 | – |
| O=C(O)c1cc(S(=O)(=O)Nc2ccc([N+](=O)[O-])cc2)c2ccccc2c1O | 23.3 µM | 5.2 | – |
| Cc1ccc(Oc2ccc(NS(=O)(=O)c3cc(C(=O)O)c(O)c4ccccc34)cc2)cc1 | 0.84 µM | 2.5 | – |
| Cc1cc(C)cc(Oc2ccc(NS(=O)(=O)c3cc(C(=O)O)c(O)c4ccccc34)cc2)c1 | 0.39 µM | 1.4 | – |
| CC(=O)OCOC(=O)c1cc(S(=O)(=O)N(CC(C)C)c2ccc(OC(C)C)cc2)c2ccccc2c1O | – | – | inhibition [2]: inactive; IC50 (SK-MEL-5): 15 µM |
| O=C(O)c1cc(S(=O)(=O)Nc2ccc(Br)cc2Br)c2ccccc2c1O | 2.31 µM | 5.5 | – |
| O=C(O)c1cc(S(=O)(=O)Nc2ccc(Oc3cccc(Br)c3)cc2)c2ccccc2c1O | 0.3 µM | 3.8 | – |
| O=C(O)c1cc(S(=O)(=O)Nc2cccc3ccccc23)c2ccccc2c1O | 110 µM | 10 | – |
| O=C(O)c1cc(S(=O)(=O)NCc2ccccc2)c2ccccc2c1O | – | – | Ki [1]: Not Active |
| CC(C)CN(c1ccc(OC(C)C)cc1)S(=O)(=O)c1cc(C(=O)O)c(O)c2ccccc12 | 6.08 µM | – | IC50 (A-375): 150 µM; IC50 (SK-MEL-5): 300 µM; Activity [3]: Active |
| COC(=O)c1cc(S(=O)(=O)N(CC(C)C)c2ccc(Br)cc2)c2ccccc2c1OC | – | – | Ki [2]: > 500 µM |
| COc1ccc(NS(=O)(=O)c2cc(C(=O)O)c(O)c3ccccc23)cc1 | 71.9 µM | 6 | – |
